Experimental data reported in ChEMBL document CHEMBL1154278, “Cassiarins C-E, antiplasmodial alkaloids from the flowers of Cassia siamea” (J Nat Prod, 2009).

Test system: Plasmodium falciparum
Assay: Antimalarial activity against Plasmodium falciparum 3D7 by Giemsa staining
Assay type: functional, organism-based
Procedure, shortened: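 P. falciparum 3D7 clone grown in human erythrocyte culture (Trager–Jensen) in 24-well plates. Compounds dissolved in DMSO (final <0.5%) and diluted in RPMI 1640 with 10% human plasma, 25 mM HEPES and 25 mM NaHCO₃ to final 10, 1, 0.1, 0.01, 0.001 µg/mL. Growth read from MeOH-fixed, Giemsa-stained smears; IC50 = 50% growth inhibition versus untreated control.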

| SMILES | IC50 [µM] |
| --- | --- |
| Cc1cc2c3c(cc(=O)cc-3o1)CC(C)O2 (configuration not stated) | 2.3 |
| CC(=O)Cc1cc(O)cc2oc(C)cc(=O)c12 | 8.6 |
| Cc1cc2cc(=O)cc3oc(C)cc(o1)c23 [ANHYDROBARAKOL] | 4.7 |
| Cc1cc2cc(O)cc3c2c(n1)CC(C)O3 (configuration not stated) [CASSIARIN C] | 24.2 |
| CC(=O)Cc1cc(O)cc2oc(CC3(C)Cc4nc(C)cc5cc(O)cc(c45)O3)cc(=O)c12 (configuration not stated) [CASSIARIN D] | 3.6 |
| Cc1cc2cc(O)cc3c2c(n1)C=C(CC1(C)Cc2nc(C)cc4cc(O)cc(c24)O1)O3 (configuration not stated) [CASSIARIN E] | 7.3 |

Test system: HL-60 (Homo sapiens)
Assay: Cytotoxicity against human HL-60 cells

| SMILES | IC50 [µM] |
| --- | --- |
| Cc1cc2c3c(cc(=O)cc-3o1)CC(C)O2 (configuration not stated) | > 100 |
| CC(=O)Cc1cc(O)cc2oc(C)cc(=O)c12 | > 100 |
| Cc1cc2cc(=O)cc3oc(C)cc(o1)c23 [ANHYDROBARAKOL] | > 100 |
| Cc1cc2cc(O)cc3c2c(n1)CC(C)O3 (configuration not stated) [CASSIARIN C] | > 100 |
| CC(=O)Cc1cc(O)cc2oc(CC3(C)Cc4nc(C)cc5cc(O)cc(c45)O3)cc(=O)c12 (configuration not stated) [CASSIARIN D] | > 100 |
| Cc1cc2cc(O)cc3c2c(n1)C=C(CC1(C)Cc2nc(C)cc4cc(O)cc(c24)O1)O3 (configuration not stated) [CASSIARIN E] | > 100 |
